How the values were obtained:
[1] = Biodistribution in athymic nude mice bearing U87MG glioma xenografts; type: in vivo; details: female, athymic nu/nu, mouse, iv, total radioactivity
[2] = tested on: U87MG human glioma xenografts; test: as above; type: in vivo
[3] = Solution stability in the kit matrix by radio-HPLC; type: physicochemical; details: kit matrix (TPPTS, tricine, mannitol, succinate buffer); monitored by radio-HPLC for 6 h
[4] = tested on: U87MG glioma xenografts; test: SPECT/CT quantification of tumor uptake, U87MG glioma model; type: in vivo, athymic nude mice; details: ~37 MBq i.v., SPECT/CT at 60 min p.i.
Outline: (§1)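 Mice bearing U87MG glioma and MDA-MB-231 breast xenografts (4 weeks post-inoculation) got ~37 MBq 99mTc radiotracer (not HPLC-purified) in 0.1 mL saline by tail vein, under ~2.0% isoflurane. Multi-pinhole SPECT (75 projections over 30 min per frame, 2 frames), then CT at 45 kV, 500 μA. Tumors delineated on CT/SPECT; activity taken from a γ-counter-calibrated source standard curve, as %ID/cm3.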

[5] = SPECT/CT quantification of tumor uptake, MDA-MB-231 breast tumor model; type: in vivo, athymic nude mice; details: athymic nude, mouse, iv, 37 MBq, total radioactivity
Outline: as §1

[6] = 5 min p.i., U87MG glioma-bearing athymic nude mice

SMILES | tissue uptake at 0.5 h ([1]; lungs, 0.1 MBq) [%ID/g] | tissue uptake at 1 h ([1]; lungs, 0.1 MBq) [%ID/g] | tissue uptake at 2 h ([1]; lungs, 0.1 MBq) [%ID/g] | tissue uptake at 0.5 h ([1]; muscle, 0.1 MBq) [%ID/g] | tissue uptake at 1 h ([1]; muscle, 0.1 MBq) [%ID/g] | tissue uptake at 2 h ([1]; muscle, 0.1 MBq) [%ID/g] | tissue uptake at 0.5 h ([1]; spleen, 0.1 MBq) [%ID/g] | tissue uptake at 1 h ([1]; spleen, 0.1 MBq) [%ID/g] | tissue uptake at 2 h ([1]; spleen, 0.1 MBq) [%ID/g] | tissue to tissue ratio at 0.5 h ([1]; tumor and blood, 0.1 MBq) | tissue to tissue ratio at 1 h ([1]; tumor and blood, 0.1 MBq) | tissue to tissue ratio at 2 h ([1]; tumor and blood, 0.1 MBq) | tissue to tissue ratio at 0.5 h ([1]; tumor and liver, 0.1 MBq) | tissue to tissue ratio at 1 h ([1]; tumor and liver, 0.1 MBq) | tissue to tissue ratio at 2 h ([1]; tumor and liver, 0.1 MBq) | tissue to tissue ratio at 0.5 h ([1]; tumor and lung) | tissue to tissue ratio at 1 h ([1]; tumor and lung) | tissue to tissue ratio at 2 h ([1]; tumor and lung) | tissue to tissue ratio at 0.5 h ([1]; tumor and muscle) | tissue to tissue ratio at 1 h ([1]; tumor and muscle) | further results
N=C(N)NCCC[C@@H]1NC(=O)[C@H](CCCCNC(=O)[C@H](CC(=O)O)NC(=O)[C@H](CC(=O)O)NC(=O)[C@H](CC(=O)O)NC(=O)CC[C@H](NC(=O)CCOCCOCCOCCOCCNC(=O)c2ccc(NN)nc2)C(=O)N[C@@H](CC(=O)O)C(=O)N[C@@H](CC(=O)O)C(=O)N[C@@H](CC(=O)O)C(=O)NCCCC[C@@H]2NC(=O)[C@@H](Cc3ccccc3)NC(=O)[C@H](CC(=O)O)NC(=O)CNC(=O)[C@H](CCCNC(=N)N)NC2=O)NC(=O)[C@@H](Cc2ccccc2)NC(=O)[C@H](CC(=O)O)NC(=O)CNC1=O [^99mTc-P6D-RGD2, [^99mTc(HYNIC-P6D-RGD2)(tricine)(TPPTS)], metal not drawn] | 2.05 ± 0.28 | 1.85 ± 0.2 | 1.11 ± 0.42 | 1.79 ± 0.2 | 1.59 ± 0.25 | 0.79 ± 0.23 | 2.6 ± 0.37 | 2.58 ± 0.46 | 2.4 ± 0.37 | 2.5 ± 0.33 | 6.5 ± 0.58 | 6.98 ± 4.06 | 0.65 ± 0.15 | 0.87 ± 0.17 | 0.84 ± 0.18 | 1.19 ± 0.35 | 1.68 ± 0.1 | 2.41 ± 0.73 | 1.97 ± 0.53 | 2 ± 0.36 | tissue uptake at 1 h ([1]; blood, 14 mg/kg): 0.23 ± 0.01 %ID/g; tissue uptake at 1 h ([1]; brain, 14 mg/kg): 0.02 ± 0.01 %ID/g; tissue uptake at 1 h ([1]; eyes, 14 mg/kg): 0.23 ± 0.1 %ID/g; tissue uptake at 1 h ([1]; heart, 14 mg/kg): 0.2 ± 0.07 %ID/g; tissue uptake at 1 h ([1]; intestine, 14 mg/kg): 0.22 ± 0.11 %ID/g; tissue uptake at 1 h ([1]; kidneys, 14 mg/kg): 23.9 ± 3.61 %ID/g; tissue uptake at 1 h ([1]; liver, 14 mg/kg): 0.28 ± 0.04 %ID/g; tissue to tissue ratio at 1 h ([1]; tumor and lung, 14 mg/kg): 1.1 ± 0.13; tissue to tissue ratio at 2 h ([1]; tumor and muscle): 3.3 ± 1.24; tissue uptake at 0.5 h ([1]; tumor, 0.1 MBq): 2.85 ± 0.55 %ID/g; tissue uptake at 1 h ([1]; tumor, 0.1 MBq): 3.13 ± 0.47 %ID/g; tissue uptake at 2 h ([1]; tumor, 0.1 MBq): 2.45 ± 0.9 %ID/g; Initial blood radioactivity level, fold higher than ^99mTc-3P-RGD2 [2, 6]: ~3 ×; Initial blood radioactivity level, fold higher than ^99mTc-P6G-RGD2 [2, 6]: ~5 ×; Integrin αvβ3 specificity of tumor uptake (blocking experiment) ([2]; 60 min p.i., with/without coinjection of excess RGD2 (350 μg/mouse or 14 mg/kg)): integrin αvβ3-specific; Time remained stable in the kit matrix postlabeling [3]: more than 6 h
N=C(N)NCCC[C@@H]1NC(=O)[C@H](CCCCNC(=O)CNC(=O)CNC(=O)CNC(=O)CC[C@H](NC(=O)CCOCCOCCOCCOCCNC(=O)c2ccc(NN)nc2)C(=O)NCC(=O)NCC(=O)NCC(=O)NCCCC[C@@H]2NC(=O)[C@@H](Cc3ccccc3)NC(=O)[C@H](CC(=O)O)NC(=O)CNC(=O)[C@H](CCCNC(=N)N)NC2=O)NC(=O)[C@@H](Cc2ccccc2)NC(=O)[C@H](CC(=O)O)NC(=O)CNC1=O [^99mTc-P6G-RGD2, [^99mTc(HYNIC-P6G-RGD2)(tricine)(TPPTS)], metal not drawn] | 4.38 ± 0.55 | 3.83 ± 0.56 | 2.81 ± 0.36 | 1.75 ± 0.24 | 1.68 ± 0.33 | 0.83 ± 0.11 | 3.08 ± 0.88 | 2.68 ± 0.57 | 2.31 ± 0.27 | 14.1 ± 1.25 | 15.6 ± 2.79 | 41.8 ± 5.13 | 2.95 ± 0.33 | 2.86 ± 0.3 | 3.21 ± 0.53 | 2.07 ± 0.15 | 2.35 ± 0.24 | 2.71 ± 0.12 | 5.04 ± 0.68 | 5.09 ± 0.51 | tissue to tissue ratio at 2 h ([1]; tumor and muscle): 9.42 ± 1.25; tissue uptake at 0.5 h ([1]; tumor, 0.1 MBq): 8.85 ± 0.67 %ID/g; tissue uptake at 1 h ([1]; tumor, 0.1 MBq): 8.17 ± 1.1 %ID/g; tissue uptake at 2 h ([1]; tumor, 0.1 MBq): 7.82 ± 0.76 %ID/g; Tumor uptake on the basis of SPECT quantification [4]: ~8.2 %ID/cm^3; tissue uptake per volume at 1 h [5]: 3.5 %ID/mL; Time remained stable in the kit matrix postlabeling [3]: more than 6 h

From article PMC4166031 (Bioconjugate Chemistry, 2014)
